Reference: ChEMBL document CHEMBL1649383, “Mode of action of epoxyphomalins A and B and characterization of related metabolites from the marine-derived fungus Paraconiothyrium sp” (J Nat Prod, 2010)
Converted amounts (≈) assume the structure as drawn.

Assays:
[1] = Cytotoxicity against human RXF 944L cells at 0.001 ug/ml relative to control; type: functional
[2] = Cytotoxicity against human UXF 1138L cells at 10 ug/ml relative to control; type: functional
[3] = Cytotoxicity against human RXF 486L cells; type: functional, cell-based
Method in brief: (§1)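 Monolayer cell survival and proliferation assay run across a panel of 36 human tumor cell lines, with IC50 determined from the resulting growth data.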

[4] = Cytotoxicity against human LXFL 1121L cells; type: functional, cell-based
Method in brief: (§2)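 Monolayer cell survival and proliferation assay run across a panel of 36 human tumour cell lines; IC50 values determined.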

[5] = Cytotoxicity against human BXF 1218L cells at 0.001 ug/ml relative to control; type: functional
PANC-1 [6] = test: Cytotoxicity against human PANC1 cells at 0.01 ug/ml relative to control; type: functional
[7] = Cytotoxicity against human HNXF 536L cells at 10 ug/ml relative to control; type: functional
[8] = Cytotoxicity against human RXF 944L cells at 0.01 ug/ml relative to control; type: functional
[9] = Cytotoxicity against human LXFL 1121L cells at 0.1 ug/ml relative to control; type: functional
[10] = Cytotoxicity against human RXF 393NL cells at 0.001 ug/ml relative to control; type: functional
[11] = Cytotoxicity against human LXFL 529L cells at 0.001 ug/ml relative to control; type: functional
OVCAR-3 = test: Cytotoxicity against human OVCAR3 cells at 0.01 ug/ml relative to control; type: functional
[12] = Cytotoxicity against human RXF 944L cells at 0.1 ug/ml relative to control; type: functional
HT-29 = test: Cytotoxicity against human HT-29 cells at 0.1 ug/ml relative to control; type: functional
[13] = Cytotoxicity against human MEXF 276L cells; type: functional, cell-based; settings: MEXF276L; method in brief: as §1
[14] = Cytotoxicity against human LXFL 529L cells at 1 ug/ml relative to control; type: functional
DU-145 [15] = test: Cytotoxicity against human DU145 cells at 0.1 ug/ml relative to control; type: functional
[16] = Cytotoxicity against human PXF 1752L cells at 10 ug/ml relative to control; type: functional
CWR22R = test: Cytotoxicity against human 22Rv1 cells at 0.1 ug/ml relative to control; type: functional
LNCaP = test: Cytotoxicity against human LNCAP cells; type: functional, cell-based; method in brief: as §2
[17] = Cytotoxicity against human OVXF 1619L cells at 0.01 ug/ml relative to control; type: functional
PANC-1 [18] = test: Cytotoxicity against human PANC1 cells at 10 ug/ml relative to control; type: functional
[19] = Cytotoxicity against human PAXF 1657L cells at 0.01 ug/ml relative to control; type: functional
HCT-116 [20] = test: Cytotoxicity against human HCT116 cells; type: functional, cell-based
Method in brief: (§3)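 Monolayer cell survival and proliferation assay, run within a panel of 36 human tumor cell lines; IC50 determined per cell line.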

[21] = Cytotoxicity against human RXF 944L cells at 10 ug/ml relative to control; type: functional
SF-268 = test: Cytotoxicity against human SF268 cells; type: functional, cell-based; method in brief: as §1
[22] = Cytotoxicity against human PC3M cells; type: functional, cell-based; settings: PC-3M; method in brief: as §1
HCT-116 [23] = test: Cytotoxicity against human HCT116 cells at 0.001 ug/ml relative to control; type: functional
[24] = Cytotoxicity against human PAXF 1657L cells at 10 ug/ml relative to control; type: functional
[25] = Cytotoxicity against human CNXF 498NL cells at 0.001 ug/ml relative to control; type: functional
[26] = Cytotoxicity against human RXF 1781L cells at 0.001 ug/ml relative to control; type: functional
T-24 [27] = test: Cytotoxicity against human T24 cells at 0.001 ug/ml relative to control; type: functional
[28] = Cytotoxicity against human RXF 1781L cells at 10 ug/ml relative to control; type: functional
[29] = Cytotoxicity against human RXF 1781L cells; type: functional, cell-based; method in brief: as §1
[30] = Cytotoxicity against human LXFA 289L cells; type: functional, cell-based; method in brief: as §2
[31] = Cytotoxicity against human MEXF 394NL cells at 0.001 ug/ml relative to control; type: functional
[32] = Cytotoxicity against human OVXF 1619L cells at 10 ug/ml relative to control; type: functional
[33] = Cytotoxicity against human MEXF 520L cells at 0.001 ug/ml relative to control; type: functional
[34] = Cytotoxicity against human RXF 486L cells at 0.1 ug/ml relative to control; type: functional
[35] = Cytotoxicity against human LXFL 529L cells at 0.1 ug/ml relative to control; type: functional
[36] = Cytotoxicity against human LXFL 1121L cells at 0.01 ug/ml relative to control; type: functional
[37] = Cytotoxicity against human UXF 1138L cells at 1 ug/ml relative to control; type: functional
[38] = Cytotoxicity against human LXFL 1121L cells at 10 ug/ml relative to control; type: functional
[39] = Cytotoxicity against human PXF 1752L cells at 0.01 ug/ml relative to control; type: functional
[40] = Cytotoxicity against human MEXF 462NL cells at 0.1 ug/ml relative to control; type: functional
DU-145 [41] = test: Cytotoxicity against human DU145 cells at 0.01 ug/ml relative to control; type: functional
[42] = Cytotoxicity against human GXF251L cells; type: functional, cell-based; settings: GXF 251L; method in brief: as §3
[43] = Cytotoxicity against human OVXF 899L cells; type: functional, cell-based; method in brief: as §1
[44] = Cytotoxicity against human OVXF 899L cells at 0.001 ug/ml relative to control; type: functional
T-24 [45] = test: Cytotoxicity against human T24 cells at 0.01 ug/ml relative to control; type: functional
[46] = Cytotoxicity against human MEXF 276L cells at 0.01 ug/ml relative to control; type: functional, MEXF276L
[47] = Cytotoxicity against human OVXF 899L cells at 1 ug/ml relative to control; type: functional
[48] = Cytotoxicity against human OVXF 899L cells at 0.1 ug/ml relative to control; type: functional
[49] = Cytotoxicity against human RXF 1781L cells at 1 ug/ml relative to control; type: functional

## C=C1[C@@H](O)[C@H]2O[C@@]2(C[C@H]2C(C)=CC[C@H]3C(C)(C)CCC[C@]23C)[C@@H](O)[C@H]1O [EPOXYPHOLAMIN D]
[1]
  Activity: 150%
[2]
  Activity: 9%
[3]
  IC50: 7.67 µM
  IC70: 5.27 µg/mL (≈ 14.5 µM)
  IC90: 10 µg/mL (≈ 27.6 µM)
[4]
  IC50: 8.94 µM
  IC70: 5.35 µg/mL (≈ 14.8 µM)
  IC90: 8.82 µg/mL (≈ 24.3 µM)
[5]
  Activity: 106%
PANC-1 [6]
  Activity: 92%
[7]
  Activity: 5%
[8]
  Activity: 138%
[9]
  Activity: 146%
[10]
  Activity: 98%
[11]
  Activity: 99%
OVCAR-3
  Activity: 98%
[12]
  Activity: 95%
HT-29
  Activity: 108%
[13]
  IC50: 4.69 µM
  IC70: 5.54 µg/mL (≈ 15.3 µM)
  IC90: 18.1 µg/mL (≈ 49.8 µM)
[14]
  Activity: 85%
DU-145 [15]
  Activity: 88%
[16]
  Activity: 13%
CWR22R
  Activity: 90%
LNCaP
  IC50: 17 µM
  IC70: 9.38 µg/mL (≈ 25.9 µM)
  IC90: 14.3 µg/mL (≈ 39.5 µM)
[17]
  Activity: 106%
PANC-1 [18]
  Activity: 7%
[19]
  Activity: 103%
HCT-116 [20]
  IC50: 7.7 µM
  IC70: 4.86 µg/mL (≈ 13.4 µM)
  IC90: 8.47 µg/mL (≈ 23.4 µM)
[21]
  Activity: 14%
SF-268
  IC50: 10.4 µM
  IC70: 5.62 µg/mL (≈ 15.5 µM)
  IC90: 8.36 µg/mL (≈ 23.1 µM)
[22]
  IC50: 0.72 µM
  IC70: 0.605 µg/mL (≈ 1.67 µM)
  IC90: 4.12 µg/mL (≈ 11.4 µM)
HCT-116 [23]
  Activity: 88%
[24]
  Activity: 9%
[25]
  Activity: 102%
[26]
  Activity: 98%
T-24 [27]
  Activity: 100%
[28]
  Activity: 21%
[29]
  IC50: 11.8 µM
  IC70: 7.69 µg/mL (≈ 21.2 µM)
  IC90: 13.8 µg/mL (≈ 38 µM)
[30]
  IC50: 18.5 µM
  IC70: 13.9 µg/mL (≈ 38.3 µM)
  IC90: 28.9 µg/mL (≈ 79.6 µM)
[31]
  Activity: 97%
[32]
  Activity: 10%
[33]
  Activity: 97%
[34]
  Activity: 97%
[35]
  Activity: 100%
[36]
  Activity: 135%
[37]
  Activity: 72%
[38]
  Activity: 5%
[39]
  Activity: 101%
[40]
  Activity: 167%
DU-145 [41]
  Activity: 76%
[42]
  IC50: 2.07 µM
  IC70: 2.75 µg/mL (≈ 7.6 µM)
  IC90: 17.4 µg/mL (≈ 47.9 µM)
[43]
  IC50: 8.19 µM
  IC70: 5.62 µg/mL (≈ 15.5 µM)
  IC90: 10.7 µg/mL (≈ 29.4 µM)
[44]
  Activity: 103%
T-24 [45]
  Activity: 97%
[46]
  Activity: 98%
[47]
  Activity: 84%
[48]
  Activity: 97%
[49]
  Activity: 100%
